These results are taken from ChEMBL document CHEMBL2021854, “2-Aminopyrimidine based 4-aminoquinoline anti-plasmodial agents. Synthesis, biological activity, structure-activity relationship and mode of action studies” (Eur J Med Chem, 2012).

Data set [1] concerns Plasmodium falciparum. The data set is described as follows: Antiplasmodial activity chloroquine-sensitive Plasmodium falciparum 3D7 infected in human A+ erythrocytes assessed as inhibition of [3H]-hypoxanthine incorporation after 24 hrs by scintillation counting. The format is functional, organism-based.
For data set [2], the system named is Plasmodium falciparum. The data set is described as follows: Antiplasmodial activity chloroquine-resistant Plasmodium falciparum K1 infected in human A+ erythrocytes assessed as inhibition of [3H]-hypoxanthine incorporation after 24 hrs by scintillation counting. The format is functional, organism-based.
Data set [3] deals with Plasmodium falciparum. The data set is described as follows: Resistant factor, ratio of IC50 for chloroquine-resistant Plasmodium falciparum K1 to IC50 for chloroquine-sensitive Plasmodium falciparum 3D7. The format is functional. In outline: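 Resistance factor computed as IC50 against K1 divided by IC50 against 3D7, both from the [3H]hypoxanthine incorporation assay.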

Data set [4] in a line: Inhibition of beta-hematin formation assessed as Ferriprotoporphyrin IX biomineralisation at 1 mg/ml after 24 hrs. The format is functional. In outline:
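Hemin chloride (0.5 mg/ml in DMSO) mixed with 0.5 M sodium acetate buffer pH 4.4 and drug or solvent control, incubated 37 °C for 24 h. Pellet washed with DMSO to remove unreacted hemin, dissolved in 0.1 N NaOH, absorbance read at 405 nm; percent inhibition relative to control. Highest concentration tested 1 mg/ml.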

A short description of data set [5]: Cytotoxicity against MDCK cells assessed as minimum compound concentration required to causes microscopically detectable alteration of normal cell morphology. To be noted: dog. Format: cell-based, Canis lupus familiaris. Put shortly: (§1)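 Confluent, non-proliferating cell cultures were exposed to the compounds. The endpoint was the minimum concentration producing a microscopically detectable alteration of normal cell morphology.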

In data set [6] the test system is Influenza A virus. The data set is described as follows: Antiviral activity against Influenza A virus H3N2 infected in MDCK cells assessed as reduction visual scoring of virus-induced cytopathogenicity after 4 days. The format is functional, organism-based. Conditions: 96 h. Put shortly: (§2)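 MDCK monolayers infected with 100 CCID50 of influenza A (H1N1 or H3N2) or influenza B, with varying compound concentrations. Cytopathicity read when untreated infected controls reached complete CPE.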
In general terms: Protection from cytopathic effect is a common read-out in antiviral testing.

The subject of data set [7] is Influenza B virus. The data set is described as follows: Antiviral activity against Influenza B virus infected in MDCK cells assessed as reduction visual scoring of virus-induced cytopathogenicity after 4 days. Format: functional, organism-based. Conditions: 96 h. Put shortly:
as §2

The test system of data set [8] is Influenza A virus. The data set is described as follows: Antiviral activity against Influenza A virus H3N2 infected in MDCK cells assessed as inhibition of virus-induced cytopathogenicity after 4 days by colorimetric formazan-based MTS assay. Format: functional, organism-based. To be noted: 96 h.
Data set [9] relates to Influenza B virus. The data set is described as follows: Antiviral activity against Influenza B virus infected in MDCK cells assessed as inhibition of virus-induced cytopathogenicity after 4 days by colorimetric formazan-based MTS assay. Format: functional, organism-based. Conditions: 96 h.
For data set [10], the system named is Vesicular stomatitis virus. Nature of the data set: Antiviral activity against Vesicular stomatitis virus infected in HEL cells assessed as inhibition of virus-induced cytopathogenicity after 4 days. Format: functional, organism-based. Conditions: 96 h. In outline: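 Confluent HEL or HeLa monolayers infected with 100 CCID50 of virus in the presence of varying compound concentrations.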

The nature of data set [11]: Cytotoxicity against human HEL cells assessed as minimum compound concentration required to causes microscopically detectable alteration of normal cell morphology. The format is cell-based. Put shortly: as §1
Data set [12] concerns HeLa. The data set is described as follows: Cytotoxicity against human HeLa cells assessed as cell viability by colorimetric formazan-based MTS assay.
The nature of data set [13]: Cytotoxicity against cat CRFK cells assessed as cell viability by colorimetric formazan-based MTS assay. To be noted: CRFK cells. The arrangement: species or system Felis catus. (In general: Formazan colour is commonly taken as a measure of viable cells.)
Data set [14] deals with Feline infectious peritonitis virus. Nature of the data set: Antiviral activity against FIPV infected in cat CRFK cells assessed as inhibition of virus-induced cytopathic effect after 4 days by colorimetric formazan-based MTS assay. Format: functional, cell-based. To be noted: Alphacoronavirus 1, CRFK, 96 h.
Data set [15] concerns Felid alphaherpesvirus 1. Nature of the data set: Antiviral activity against Feline herpesvirus infected in cat CRFK cells assessed as inhibition of virus-induced cytopathic effect after 4 days by colorimetric formazan-based MTS assay. Format: functional, organism-based. Conditions: Felid alphaherpesvirus 1, CRFK, 96 h.
For data set [16], the system named is Human alphaherpesvirus 3. The data set is described as follows: Antiviral activity against […] expressing thymidine kinase infected in HEL cells assessed as reduction of virus plaque formation after 4 days. The format is functional, cell-based. To be noted: Human alphaherpesvirus 3, strain Oka vaccine, 96 h.

SMILES strings stand for the structures. pEC50, pIC50: −log10 of the molar value. Bounds are passed on as bounds.

For `CCOC(=O)c1c(C)nc(NCC(C)Nc2ccnc3cc(Cl)ccc23)nc1-c1ccccc1` (stereo not given), the figures for the pIC50 in [1] and in [2] were 4.80 and 4.55, respectively. Moreover, the “Ratio IC50” value in data set [3] turned out to be 1.7683. Besides, the inhibition in [4] was 35%.

Turning to `CC(N)C12CC3CC(CC(C3)C1)C2` (stereo not given) [RIMANTADINE], the MCC in data set [5] was above 200 µM. Moreover, the pEC50 in [6], in data set [7], in data set [8] and in data set [9] was below 3.70 each time.

For the molecule `Nc1nc(O)c2ncn(COC(CO)CO)c2n1` [GANCICLOVIR], the results for the pEC50 in [10], in data set [14] and in data set [15] were below 4.00, below 4.00 and 5.39, respectively. In data set [11], the MCC was above 100 µM. For the same molecule, the CC50 in data set [12] is 222000 nM; in [13] it was above 100000 nM.

With `CCOC(=O)c1c(C)nc(NCCCCCCCNc2ccnc3cc(Cl)ccc23)nc1-c1ccccc1`, the pIC50 in data set [1] is 5.95; in data set [2], 6.21. Further, the “Ratio IC50” value in [3] is listed as 0.544. Moreover, in data set [4], the inhibition was 89%.

`CCOC(=O)c1c(C)nc(NCCCCCCCCCCCCNc2ccnc3cc(Cl)ccc23)nc1-c1ccccc1`: the results for the pIC50 in data set [1] and in data set [2] were 6.58 and 6.07, respectively. For the same molecule, the “Ratio IC50” value in [3] was 3.22.

`CCOC(=O)c1c(C)nc(Nc2ccc(Nc3ccnc4cc(Cl)ccc34)cc2)nc1-c1ccccc1`: the pIC50 in data set [1] is 6.19; in data set [2] it was 5.21. Further, the “Ratio IC50” value in data set [3] is given as 9.6. The inhibition in data set [4] was 100%.

For `CC(=O)N[C@H]1[C@@H](OP(=O)(O)OP(=O)(O)OC[C@H]2O[C@@H](n3ccc(=O)[nH]c3=O)[C@H](O)[C@@H]2O)O[C@H](CO)[C@@H](O)[C@@H]1O[C@@](C)(OP(=O)(O)O)C(=O)O`, the CC50 in data set [13] was 15.8 µg/mL. The EC50 in data set [14] stood at 1.5 µg/mL; in data set [15] it was 0.8 µg/mL.

For `CCOC(=O)c1c(C)nc(NCCCC(C)CNc2ccnc3cc(Cl)ccc23)nc1-c1ccccc1` (stereo not given), the pIC50 in data set [1] was 6.54; in data set [2] it was 6.07. Moreover, the “Ratio IC50” value in data set [3] is recorded as 3.

Regarding `CCOC(=O)c1c(C)nc(NCCCCCCCCNc2ccnc3cc(Cl)ccc23)nc1-c1ccccc1`, the results for the pIC50 in data set [1] and in data set [2] were 6.60 and 6.29, respectively. The “Ratio IC50” value in [3] is 2.047. The inhibition in data set [4] was found to be 56%.

With `O=c1[nH]c(=O)n([C@H]2C[C@H](O)[C@@H](CO)O2)cc1/C=C/Br` [BRIVUDINE], the pEC50 in data set [10] is below 3.60; in [16] it was 7.72. The MCC in data set [11] was above 250 µM. For the same molecule, the CC50 in data set [12] turned out to be 362000 nM.

For orientation: pIC50 means the IC50 on a negative log10 scale, so that one unit is a factor of ten. The term inhibition denotes the drop in the measured response relative to a control, in per cent. As usually defined, the pEC50 is the EC50 on a negative log10 scale, so that one unit is a factor of ten. As a reminder, the CC50 is the concentration at which the toxic effect on the cells reaches its halfway point. Broadly, the EC50 is the concentration at which the effect is half-maximal.
